Measurements collected from several papers.
Lines come from different studies, so protocols differ.
Cell line: MM1.S
Effect on: cell growth or viability

Compound	method	time	measurement	value
CC(C)C[C@H](NC(=O)[C@H](Cc1ccccc1)NC(=O)c1cnccn1)B(O)O	ATP luminescence	48 h	IC50	15 nM
C=CC(=O)N1CCC[C@@H](n2nc(-c3ccc(Oc4ccccc4)cc3)c3c(N)ncnc32)C1	–	48 h	GI50	7560 nM
CCOC(=O)C1=C(C)NC(=S)NC1c1cccc(O)c1 (centres unmarked)	ATP luminescence	72 h	IC50	144000 nM
CC(C)C[C@H](NC(=O)[C@H](Cc1ccccc1)NC(=O)c1cnccn1)B(O)O	ATP luminescence	–	EC50	1.5 nM
N[C@@H]1CCCN(c2c(/C=C3\SC(=O)NC3=O)cccc2-c2ccccc2)C1	thymidine uptake	72 h	GI50	711 nM
O=C(C[C@@H](C(F)F)n1ccc(F)n1)N1CCC(O)(Cn2cnc3c(cnn3-c3ccc(F)cc3)c2=O)CC1	ATP luminescence	5 days	IC50	33 nM
CCS(=O)(=O)Nc1ccc(Oc2ccc(Cl)cc2)c(-c2cn(C)c(=O)c3ccccc23)c1	resazurin	72 h	IC50	3.5 nM
CON(C)C(=O)N1N=C(c2cc(F)ccc2F)S[C@@]1(CCCN)c1ccccc1	ATP luminescence	72 h	IC50	4.9 nM
